Activity calls are given as the source filed them. The calls are words filed in the database; no cut-off is given here.
Assays:
MCF7 [1] = experiment: Induction of apoptosis in human MCF7 cells assessed as necrotic cells at 1 uM after 24 hrs by Annexin V-FITC/propidium iodide staining-based flow cytometric analysis (reference value: 0.1%); format: functional
MCF7 [2] = experiment: Induction of apoptosis in human MCF7 cells assessed as late apoptotic cells at 50 uM after 6 hrs by Annexin V-FITC/propidium iodide staining-based flow cytometric analysis (reference value: 4.7%); format: functional
How it was run: (§1)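 Log-phase cells seeded in 6-well plates and treated after adhesion; incubated in cycles of 6 h on/6 h off up to 48 h. Collected after PBS washes and trypsin, resuspended in Ca2+-enriched binding buffer. Stained with annexin V (1 µg/mL) plus PI (0.5 µg/mL) 15 min in the dark at room temperature. 10,000 events, FL1 vs FL2. At least three repeats.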

MCF7 [3] = experiment: Induction of apoptosis in human MCF7 cells assessed as viable cells at 25 uM after 48 hrs by Annexin V-FITC/propidium iodide staining-based flow cytometric analysis (reference value: 87.9%); format: functional; conditions: MCF7, 48 h, read-out: Activity
MCF7 [4] = experiment: Induction of apoptosis in human MCF7 cells at 1 uM after 48 hrs by Annexin V-FITC/propidium iodide staining-based flow cytometric analysis; format: functional, cell-based
How it was run: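 Log-phase cells were seeded and treated after adhering, for 48 h in cycles of 6 h on and 6 h off. Cells were stained with annexin V (1 µg/mL) and PI (0.5 µg/mL) in Ca2+-enriched binding buffer for 15 min in the dark at room temperature. 10,000 events were read by flow cytometry (FL1 vs FL2). Apoptosis was the sum of early and late stages. At least three repeats.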

MCF7 [5] = experiment: Induction of apoptosis in human MCF7 cells assessed as late apoptotic cells at 1 uM after 24 hrs by Annexin V-FITC/propidium iodide staining-based flow cytometric analysis (reference value: 5.6%); format: functional; how it was run: as §1
MCF7 [6] = experiment: Induction of apoptosis in human MCF7 cells assessed as necrotic cells at 10 uM after 24 hrs by Annexin V-FITC/propidium iodide staining-based flow cytometric analysis (reference value: 0.1%); format: functional
MCF7 [7] = experiment: Antitumor activity against human MCF7 cells xenografted in BALB/c nude mouse assessed as tumor weight at 40 mg/kg administered for a week; format: functional
How it was run: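 Male BALB/c nude mice, 4 weeks old, 15-20 g. Log-phase MCF-7 cells in DMEM, 0.1 mL of 1×10^6 cells/mL, injected subcutaneously into the hind leg. Calipers twice weekly; at about 90 mm3, groups of 5. Vehicle was isotonic saline plus 0.005% DMSO. Injected at 40 mg/kg for a week; tumour volume recorded daily.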

MCF7 [8] = experiment: Induction of apoptosis in human MCF7 cells assessed as necrotic cells at 50 uM after 24 hrs by Annexin V-FITC/propidium iodide staining-based flow cytometric analysis (reference value: 0.1%); format: functional
MCF7 [9] = experiment: Induction of apoptosis in human MCF7 cells assessed as early apoptotic cells at 50 uM after 48 hrs by Annexin V-FITC/propidium iodide staining-based flow cytometric analysis (reference value: 9.1%); format: functional; how it was run: as §1
MCF7 [10] = experiment: Induction of apoptosis in human MCF7 cells assessed as necrotic cells at 25 uM after 24 hrs by Annexin V-FITC/propidium iodide staining-based flow cytometric analysis (reference value: 0.2%); format: functional
MCF7 [11] = experiment: Induction of apoptosis in human MCF7 cells assessed as early apoptotic cells at 10 uM after 6 hrs by Annexin V-FITC/propidium iodide staining-based flow cytometric analysis (reference value: 2%); format: functional; how it was run: as §1
MCF7 [12] = experiment: Induction of apoptosis in human MCF7 cells assessed as early apoptotic cells at 5 uM after 24 hrs by Annexin V-FITC/propidium iodide staining-based flow cytometric analysis (reference value: 2.1%); format: functional; how it was run: as §1
MCF7 [13] = experiment: Induction of apoptosis in human MCF7 cells assessed as late apoptotic cells at 25 uM after 6 hrs by Annexin V-FITC/propidium iodide staining-based flow cytometric analysis (reference value: 4.7%); format: functional; how it was run: as §1
MCF7 [14] = experiment: Induction of apoptosis in human MCF7 cells assessed as early apoptotic cells at 50 uM after 24 hrs by Annexin V-FITC/propidium iodide staining-based flow cytometric analysis (reference value: 2.1%); format: functional; how it was run: as §1
MCF7 [15] = experiment: Induction of apoptosis in human MCF7 cells assessed as necrotic cells at 10 uM after 24 hrs by Annexin V-FITC/propidium iodide staining-based flow cytometric analysis (reference value: 0.2%); format: functional
MCF7 [16] = experiment: Induction of apoptosis in human MCF7 cells assessed as early apoptotic cells at 25 uM after 24 hrs by Annexin V-FITC/propidium iodide staining-based flow cytometric analysis (reference value: 2.1%); format: functional; how it was run: as §1
MCF7 [17] = experiment: Induction of apoptosis in human MCF7 cells assessed as viable cells at 50 uM after 24 hrs by Annexin V-FITC/propidium iodide staining-based flow cytometric analysis (reference value: 92.1%); format: functional; conditions: MCF7, 24 h, read-out: Activity
MCF7 [18] = experiment: Induction of apoptosis in human MCF7 cells assessed as viable cells at 5 uM after 6 hrs by Annexin V-FITC/propidium iodide staining-based flow cytometric analysis (reference value: 92.8%); format: functional; conditions: MCF7, 6 h, read-out: Activity
MCF7 [19] = experiment: Induction of apoptosis in human MCF7 cells assessed as viable cells at 25 uM after 6 hrs by Annexin V-FITC/propidium iodide staining-based flow cytometric analysis (reference value: 92.8%); format: functional; conditions: MCF7, 6 h, read-out: Activity
MCF7 [20] = experiment: Induction of apoptosis in human MCF7 cells assessed as early apoptotic cells at 25 uM after 6 hrs by Annexin V-FITC/propidium iodide staining-based flow cytometric analysis (reference value: 2%); format: functional; how it was run: as §1
MCF7 [21] = experiment: Induction of apoptosis in human MCF7 cells assessed as late apoptotic cells at 2505 uM after 24 hrs by Annexin V-FITC/propidium iodide staining-based flow cytometric analysis (reference value: 5.6%); format: functional; how it was run: as §1
MCF7 [22] = experiment: Induction of apoptosis in human MCF7 cells assessed as late apoptotic cells at 25 uM after 24 hrs by Annexin V-FITC/propidium iodide staining-based flow cytometric analysis (reference value: 5.6%); format: functional; how it was run: as §1
MCF7 [23] = experiment: Induction of apoptosis in human MCF7 cells assessed as early apoptotic cells at 1 uM after 48 hrs by Annexin V-FITC/propidium iodide staining-based flow cytometric analysis (reference value: 9.1%); format: functional; how it was run: as §1
MCF7 [24] = experiment: Induction of apoptosis in human MCF7 cells assessed as viable cells at 10 uM after 24 hrs by Annexin V-FITC/propidium iodide staining-based flow cytometric analysis (reference value: 92.1%); format: functional; conditions: MCF7, 24 h, read-out: Activity
MCF7 [25] = experiment: Induction of apoptosis in human MCF7 cells assessed as viable cells at 25 uM after 24 hrs by Annexin V-FITC/propidium iodide staining-based flow cytometric analysis (reference value: 92.1%); format: functional; conditions: MCF7, 24 h, read-out: Activity
MCF7 [26] = experiment: Induction of apoptosis in human MCF7 cells assessed as late apoptotic cells at 1 uM after 6 hrs by Annexin V-FITC/propidium iodide staining-based flow cytometric analysis (reference value: 4.7%); format: functional; how it was run: as §1
MCF7 [27] = experiment: Induction of apoptosis in human MCF7 cells assessed as necrotic cells at 1 uM after 24 hrs by Annexin V-FITC/propidium iodide staining-based flow cytometric analysis (reference value: 0.2%); format: functional
MCF7 [28] = experiment: Induction of apoptosis in human MCF7 cells assessed as necrotic cells at 25 uM after 6 hrs by Annexin V-FITC/propidium iodide staining-based flow cytometric analysis (reference value: 0.5%); format: functional

`COc1cc([C@@H]2c3cc4c(cc3[C@@H](O[C@@H]3O[C@@H]5CO[C@@H](C)O[C@H]5[C@H](O)[C@H]3O)[C@H]3COC(=O)[C@H]23)OCO4)cc(OC)c1O` [ETOPOSIDE] gave an Activity (MCF7 [1]) of 0.2%, an Activity (MCF7 [2]) of 4.6% and a viability at 25 µM (MCF7 [3]) of 25.7%. The Activity (MCF7 [4]) was “inactive”, the Activity (MCF7 [5]) was 6.8% and the Activity (MCF7 [6]) was 1.4%. The Activity (MCF7 [7]) was 0.834 g, the Activity (MCF7 [8]) was 0.9% and the Activity (MCF7 [9]) was 57%. For the same compound, the Activity (MCF7 [10]) was 0.8%, the Activity (MCF7 [11]) was 2.2% and the Activity (MCF7 [12]) was 6.7%. For the same compound, the Activity (MCF7 [13]) was 6.7%, the Activity (MCF7 [14]) was 12.4% and the Activity (MCF7 [15]) was 0.8%. It also gave an Activity (MCF7 [16]) of 10.4%, a viability at 50 µM (MCF7 [17]) of 73.9% and a viability at 5 µM (MCF7 [18]) of 89.7%. For the same compound, the viability at 25 µM (MCF7 [19]) was 90.6%, the Activity (MCF7 [20]) was 1.9% and the Activity (MCF7 [21]) was 12.7%. For the same compound, the Activity (MCF7 [22]) was 7.7%, the Activity (MCF7 [23]) was 14.8% and the viability at 10 µM (MCF7 [24]) was 73.9%. For the same compound, the viability at 25 µM (MCF7 [25]) was 81.1%, the Activity (MCF7 [26]) was 7.1% and the Activity (MCF7 [27]) was 0.2%. For the same compound, the Activity (MCF7 [28]) was 0.8%.
